We go through three molecules from ChEMBL document CHEMBL1806356, “Synthesis, characterization and antimicrobial studies of some new pyrazole incorporated imidazole derivatives” (Eur J Med Chem, 2011).

For series [1], the system named is Salmonella typhimurium. As to the kind of experiment: Antibacterial activity against Salmonella Typhimurium assessed as zone of inhibition at 1000 ug/ml after 24 hrs by agar diffusion method. The format is functional, Salmonella enterica subsp. enterica serovar Typhimurium. The note with it: Salmonella enterica, read-out: IZ. Put shortly:
(§1)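 Well diffusion on Mueller-Hinton agar seeded with 24 h old bacterial cultures. Test compounds were dissolved in DMSO at 1 and 0.5 mg/mL and added to labeled wells. Plates were incubated 24 h at 37 °C. The inhibition zone around each well was measured in mm. Triplicate experiments, standard deviation calculated.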
(A growth-free zone around the sample is the usual read-out of agar diffusion tests.)

The subject of series [2] is Clostridium perfringens. As to the kind of experiment: Antibacterial activity against Clostridium perfringens assessed as zone of inhibition at 1000 ug/ml after 24 hrs by agar diffusion method. The format is functional. The note with it: read-out: IZ. An outline of the steps: (§2)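 Well diffusion on Mueller-Hinton agar seeded with 24 h old cultures. Compounds dissolved in DMSO at 1 and 0.5 mg/mL and added to wells punched with a sterile cork borer, with a DMSO-only control. Plates incubated 24 h at 37 °C. Read-out was the inhibition zone in mm, run in triplicate, standard deviation calculated.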

For series [3], the system named is Mus musculus. As to the kind of experiment: Toxicity in Swiss albino mouse assessed as behavioral changes at 1000 to 3000 mg/kg, po administered as single dose measured at 4th to 24th hrs. It counts as organism-based. More on the design: dose 1000-3000 mg/kg, route oral. To be noted: in vivo. An outline of the steps: (§3)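 Single oral dose of 1000 to 3000 mg/kg, given as a fine suspension in double distilled water with Tween 80. Animals housed under a light/dark cycle. Toxic symptoms and behavioural changes were observed continuously at 4, 8, 12 and 24 h, and onset was recorded. Deaths were also recorded.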

The test system of series [4] is Nannizzia gypsea. As to the kind of experiment: Antifungal activity against Microsporum gypseum at 1000 ug/ml after 72 hrs by agar diffusion method. It counts as functional. To be noted: read-out: DIZ. Put shortly:
(§4)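 Fungal spores were suspended in normal saline (one loopful in 3 mL) and lawned on agar plates. Wells were punched with a sterile cork borer and loaded with test compound in DMSO at the different concentrations. A DMSO solvent control was included. Petri dishes were prepared in triplicate and held at 25 °C for 72 h.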

Series [5] deals with Trichophyton rubrum. As to the kind of experiment: Antifungal activity against Trichophyton rubrum at 1000 ug/ml after 72 hrs by agar diffusion method. The format is functional. To be noted: read-out: DIZ. An outline of the steps: as §4
The subject of series [6] is Bacillus subtilis. As to the kind of experiment: Antibacterial activity against Bacillus subtilis assessed as zone of inhibition at 500 ug/ml after 24 hrs by agar diffusion method. It counts as functional. The note with it: read-out: IZ. Put shortly: as §1
Series [7] relates to Staphylococcus aureus. As to the kind of experiment: Antibacterial activity against Staphylococcus aureus assessed as zone of inhibition at 1000 ug/ml after 24 hrs by agar diffusion method. To be noted: read-out: IZ. It counts as functional. Put shortly:
as §1

Series [8] relates to Candida albicans. As to the kind of experiment: Antifungal activity against Candida albicans at 500 ug/ml after 72 hrs by agar diffusion method. It counts as functional. To be noted: read-out: DIZ. Put shortly: as §4
Series [9] has as its system Clostridium perfringens. As to the kind of experiment: Antibacterial activity against Clostridium perfringens assessed as zone of inhibition at 500 ug/ml after 24 hrs by agar diffusion method. It counts as functional. To be noted: read-out: IZ. Put shortly: as §2
The subject of series [10] is Candida albicans. As to the kind of experiment: Antifungal activity against Candida albicans at 1000 ug/ml after 72 hrs by agar diffusion method by agar diffusion method. It counts as functional. The note with it: read-out: DIZ. An outline of the steps: as §4
The test system of series [11] is Pseudomonas aeruginosa. As to the kind of experiment: Antibacterial activity against Pseudomonas aeruginosa ATCC 27853 assessed as zone of inhibition at 1000 ug/ml after 24 hrs by agar diffusion method. It counts as functional. The note with it: ATCC 27853, 24 h, read-out: IZ. Put shortly:
as §1

For series [12], the system named is Nannizzia gypsea. As to the kind of experiment: Antifungal activity against Microsporum gypseum at 500 ug/ml after 72 hrs by agar diffusion method. The note with it: read-out: DIZ. It counts as functional. Put shortly: as §4
The subject of series [13] is Escherichia coli. As to the kind of experiment: Antibacterial activity against Escherichia coli ATCC 25922 assessed as zone of inhibition at 1000 ug/ml after 24 hrs by agar diffusion method. It counts as functional. The note with it: ATCC 25922, 24 h, read-out: IZ. An outline of the steps:
as §1

Series [14] concerns Trichophyton rubrum. As to the kind of experiment: Antifungal activity against Trichophyton rubrum at 500 ug/ml after 72 hrs by agar diffusion method. The format is functional. To be noted: read-out: DIZ. An outline of the steps:
as §4

The subject of series [15] is Pseudomonas aeruginosa. As to the kind of experiment: Antibacterial activity against Pseudomonas aeruginosa ATCC 27853 assessed as zone of inhibition at 500 ug/ml after 24 hrs by agar diffusion method. The format is functional. To be noted: ATCC 27853, 24 h, read-out: IZ. Put shortly: as §1
Series [16] concerns Aspergillus niger. As to the kind of experiment: Antifungal activity against Aspergillus niger at 500 ug/ml after 72 hrs by agar diffusion method. It counts as functional. The note with it: read-out: DIZ. An outline of the steps:
as §4

For series [17], the system named is Staphylococcus aureus. As to the kind of experiment: Antibacterial activity against Staphylococcus aureus assessed as zone of inhibition at 500 ug/ml after 24 hrs by agar diffusion method. The format is functional. The note with it: read-out: IZ. Put shortly: as §1
For series [18], the system named is Aspergillus flavus. As to the kind of experiment: Antifungal activity against Aspergillus flavus at 1000 ug/ml after 72 hrs by agar diffusion method. The note with it: read-out: DIZ. The format is functional. An outline of the steps: as §4
In series [19] the test system is Bacillus subtilis. As to the kind of experiment: Antibacterial activity against Bacillus subtilis assessed as zone of inhibition at 1000 ug/ml after 24 hrs by agar diffusion method. It counts as functional. The note with it: read-out: IZ. Put shortly:
as §1

Series [20] relates to Aspergillus niger. As to the kind of experiment: Antifungal activity against Aspergillus niger at 1000 ug/ml after 72 hrs by agar diffusion method. The format is functional. To be noted: read-out: DIZ. Put shortly: as §4
Series [21] relates to Salmonella typhimurium. As to the kind of experiment: Antibacterial activity against Salmonella Typhimurium assessed as zone of inhibition at 500 ug/ml after 24 hrs by agar diffusion method. It counts as functional, Salmonella enterica subsp. enterica serovar Typhimurium. The note with it: Salmonella enterica, read-out: IZ. An outline of the steps: as §1
Series [22] has as its system Aspergillus flavus. As to the kind of experiment: Antifungal activity against Aspergillus flavus at 500 ug/ml after 72 hrs by agar diffusion method. It counts as functional. To be noted: read-out: DIZ. Put shortly: as §4
Series [23] has as its system Escherichia coli. As to the kind of experiment: Antibacterial activity against Escherichia coli ATCC 25922 assessed as zone of inhibition at 500 ug/ml after 24 hrs by agar diffusion method. It counts as functional. To be noted: ATCC 25922, 24 h, read-out: IZ. An outline of the steps:
as §1

The test system of series [24] is Mus musculus. As to the kind of experiment: Toxicity in Swiss albino mouse assessed as mortality at 1000 to 3000 mg/kg, po administered as single dose measured at 4th to 24th hrs. The format is organism-based. More on the design: dose 1000-3000 mg/kg, route oral. To be noted: in vivo. An outline of the steps: as §3

In the case of `COC(=O)/C=C1/C(=O)NC(=S)N1/N=C/c1c[nH]nc1-c1ccc(SC)cc1`, the zone of inhibition at 1000 µg/mL stood at 12 mm in [1]; 16 mm in series [2]; 5 mm in series [4]; 16 mm in series [5]; 6 mm in series [7]; 5 mm in [10]. Also, the zone of inhibition at 1000 µg/mL in series [11] came out at 16 mm; in series [13], 12 mm; in series [18] it was 7 mm; in series [19], 10 mm; in [20], 10 mm. The Activity entry in series [3] and in [24] was “Non-toxic” in each case. The zone of inhibition at 500 µg/mL in [6] was found to be 9 mm; in series [8], 4 mm; in series [9] it was 15 mm; in series [12], 4 mm; in [14] it was 15 mm; in [15], 15 mm. The zone of inhibition at 500 µg/mL in series [16] turned out to be 9 mm; in series [17] it was 5 mm; in series [21], 11 mm; in series [22], 6 mm; in [23] it was 9 mm.
For `Cc1ccc(-c2n[nH]cc2-c2nc(-c3ccc(Br)cc3)c(-c3ccc(Br)cc3)[nH]2)cc1`, the zone of inhibition at 1000 µg/mL is 4 mm in series [1]; 3 mm in [2]; 2 mm in series [4]; 3 mm in [5]; 3 mm in series [7]; 4 mm in series [10]. Also, the zone of inhibition at 1000 µg/mL in [11] turned out to be 2 mm; in series [13], 4 mm; in series [18], 3 mm; in series [19], 4 mm; in series [20], 3 mm. The zone of inhibition at 500 µg/mL in series [6] amounted to 3 mm; in series [8], 3 mm; in series [9], 2 mm; in series [12] it was 1 mm; in series [14] it was 2 mm; in series [15] it was 1 mm. The zone of inhibition at 500 µg/mL worked out at 2 mm in series [16]; 2 mm in series [17]; 3 mm in [21]; 2 mm in series [22]; 3 mm in series [23].
Take `Clc1cc(-c2n[nH]cc2-c2nc(-c3ccc(Br)cc3)c(-c3ccc(Br)cc3)[nH]2)c(Cl)s1`: the zone of inhibition at 1000 µg/mL amounted to 2 mm in [1]; 5 mm in [2]; 3 mm in series [4]; 6 mm in series [5]; 3 mm in series [7]; 6 mm in series [10]. The zone of inhibition at 1000 µg/mL in series [11] is 4 mm; in [13] it was 4 mm; in series [18] it was 4 mm; in series [19], 2 mm; in [20], 4 mm. The zone of inhibition at 500 µg/mL in series [6] is 1 mm; in [8], 5 mm; in series [9], 4 mm; in series [12], 2 mm; in series [14], 5 mm; in [15], 3 mm. The zone of inhibition at 500 µg/mL is 3 mm in [16]; 2 mm in series [17]; 1 mm in [21]; 3 mm in series [22]; 3 mm in [23].
